Source: ChEMBL document CHEMBL3112538, “Novel spirooxindole-pyrrolidine compounds: synthesis, anticancer and molecular docking studies” (2014)
Active and inactive are the calls of the source. The calls are words filed in the database; no cut-off is given here.

Tests used:
[1] = test system: A549; assay: Cytotoxicity against human A549 cells at 50 ug/ml by MTT assay; type: functional
Summary of the method: (§1)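 A549 cells (NCIS Pune) grown in DMEM with 10% FBS, 2 mM L-glutamine, penicillin/streptomycin, pH 7.2. 5 × 10^5 cells were seeded with compound at 100, 50 or 25 per mL and kept at 37 °C, 5% CO2. MTT (1 mg/mL, 4 h) was added, formazan dissolved in DMSO and read at 540 nm. IC50 is the mean of three replicate experiments; Duncan test at P = 0.05.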

[2] = test system: A549; assay: Cytotoxicity against human A549 cells at 25 ug/ml by MTT assay; type: functional; summary of the method: as §1
[3] = test system: A549; assay: Cytotoxicity against human A549 cells by MTT assay; type: functional, cell-based; summary of the method: as §1
[4] = test system: A549; assay: Cytotoxicity against human A549 cells at 100 ug/ml by MTT assay; type: functional; summary of the method: as §1
[5] = test system: A549; assay: Cytotoxicity against human A549 cells assessed as growth inhibition at 25 ug/ml after 24 hrs by agarose gel electrophoresis; type: functional, cell-based
Summary of the method: (§2)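 A549 cells were exposed to compound for 24 h. 1 × 10^6 cells were pelleted, PBS-washed and lysed at 4 °C for 15 min in 10 mM Tris-HCl pH 7.4 with 10 mM EDTA and 0.5% Triton X-100. Supernatant was treated with proteinase K (60 °C, 60 min) then RNase A (37 °C, 60 min). DNA was isopropanol/NaCl precipitated overnight and run on a 2% agarose gel.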

[6] = test system: A549; assay: Induction of apoptosis in human A549 cells assessed as DNA fragmentation at 25 ug/ml after 24 hrs by agarose gel electrophoresis; type: functional, cell-based; summary of the method: as §2
[7] = test system: A549; assay: Induction of apoptosis in human A549 cells at 25 ug/ml after 24 hrs by propidium iodide/FITC staining-based confocal laser scanning microscopy; type: functional, cell-based
Summary of the method: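 Cells were exposed to compound or untreated for 24 h, washed twice in 0.01 M PBS and suspended in binding buffer. They were stained with FITC and PI for 30 min at 4 °C in the dark, pelleted and smeared. Fluorescence was viewed at once by confocal laser scanning microscopy at 400× magnification.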

COc1ccc2[nH]cc(C(=O)[C@]3(C#N)[C@@H](c4ncc[nH]4)CN(C)[C@]34C(=O)Nc3ccccc34)c2c1
inhibition at 50 µg/mL [1]: 74.4%
inhibition at 25 µg/mL [2]: 62.8%
Activity [3]: Dose-dependent effect
inhibition at 100 µg/mL [4]: 83%

N#C[C@@]1(C(=O)c2c[nH]c3ccccc23)[C@@H](c2ncc[nH]2)C2CSCN2[C@]12C(=O)Nc1ccc(Cl)cc12 (some centres undefined)
inhibition at 50 µg/mL [1]: 13.4%
inhibition at 25 µg/mL [2]: 6%
Activity [3]: Dose-dependent effect
inhibition at 100 µg/mL [4]: 24%

COc1ccc2[nH]cc(C(=O)[C@]3(C#N)[C@@H](c4ncc[nH]4)C4CSCN4[C@]34C(=O)Nc3ccc(Br)cc34)c2c1 (some centres undefined)
inhibition at 50 µg/mL [1]: 68.4%
inhibition at 25 µg/mL [2]: 36.2%
Activity [3]: Dose-dependent effect
inhibition at 100 µg/mL [4]: 82.7%

COc1ccc2[nH]cc(C(=O)[C@]3(C#N)[C@@H](c4ncc[nH]4)C4CSCN4[C@]34C(=O)Nc3ccc(F)cc34)c2c1 (some centres undefined)
inhibition at 50 µg/mL [1]: 31.1%
inhibition at 25 µg/mL [2]: 15.7%
Activity [3]: Dose-dependent effect
inhibition at 100 µg/mL [4]: 56.2%

COc1ccc2[nH]cc(C(=O)[C@]3(C#N)[C@@H](c4ncc[nH]4)CN(C)[C@]34C(=O)Nc3ccc(I)cc34)c2c1
inhibition at 50 µg/mL [1]: 22.2%
inhibition at 25 µg/mL [2]: 3.7%
Activity [3]: Dose-dependent effect
inhibition at 100 µg/mL [4]: 50.2%

Cc1ccc2c(c1)[C@]1(C(=O)N2)N(C)C[C@H](c2ncc[nH]2)[C@@]1(C#N)C(=O)c1c[nH]c2ccccc12
growth inhibition (GI) [5]: Active
Activity [6]: Active
inhibition at 50 µg/mL [1]: 53.5%
inhibition at 25 µg/mL [2]: 26.7%
Activity [3]: Dose-dependent effect
inhibition at 100 µg/mL [4]: 77.3%

COc1ccc2[nH]cc(C(=O)[C@]3(C#N)[C@@H](c4ncc[nH]4)CN(C)[C@]34C(=O)Nc3ccc(Br)cc34)c2c1
inhibition at 50 µg/mL [1]: 9.9%
inhibition at 25 µg/mL [2]: 5.1%
Activity [3]: Dose-dependent effect
inhibition at 100 µg/mL [4]: 13.4%

COc1ccc2[nH]cc(C(=O)[C@]3(C#N)[C@@H](c4ncc[nH]4)CN(C)[C@]34C(=O)Nc3ccc(F)cc34)c2c1
inhibition at 50 µg/mL [1]: 35.6%
inhibition at 25 µg/mL [2]: 9.9%
Activity [3]: Dose-dependent effect
inhibition at 100 µg/mL [4]: 66.2%

CN1C[C@H](c2ncc[nH]2)[C@@](C#N)(C(=O)c2c[nH]c3ccccc23)[C@@]12C(=O)Nc1ccc(Cl)cc12
inhibition at 50 µg/mL [1]: 30.9%
inhibition at 25 µg/mL [2]: 6.9%
Activity [3]: Dose-dependent effect
inhibition at 100 µg/mL [4]: 51.5%

CN1C[C@H](c2ncc[nH]2)[C@@](C#N)(C(=O)c2c[nH]c3ccccc23)[C@@]12C(=O)Nc1ccc(I)cc12
inhibition at 50 µg/mL [1]: 6.8%
inhibition at 25 µg/mL [2]: 5.9%
Activity [3]: Dose-dependent effect
inhibition at 100 µg/mL [4]: 14.9%

CN1C(=O)[C@@]2(c3ccccc31)N(C)C[C@H](c1ncc[nH]1)[C@@]2(C#N)C(=O)c1c[nH]c2ccccc12
inhibition at 50 µg/mL [1]: 4.3%
inhibition at 25 µg/mL [2]: 3.3%
Activity [3]: Dose-dependent effect
inhibition at 100 µg/mL [4]: 7.4%

COc1ccc2[nH]cc(C(=O)[C@]3(C#N)[C@@H](c4ncc[nH]4)CN(C)[C@]34C(=O)N(C)c3ccccc34)c2c1
inhibition at 50 µg/mL [1]: 79.2%
inhibition at 25 µg/mL [2]: 66.3%
Activity [3]: Dose-dependent effect
inhibition at 100 µg/mL [4]: 85%

N#C[C@@]1(C(=O)c2c[nH]c3ccccc23)[C@@H](c2ncc[nH]2)C2CSCN2[C@]12C(=O)Nc1ccccc12 (some centres undefined)
growth inhibition (GI) [5]: Active
Activity [6]: Active
inhibition at 50 µg/mL [1]: 79.3%
inhibition at 25 µg/mL [2]: 59.9%
Activity [3]: Dose-dependent effect
inhibition at 100 µg/mL [4]: 85.6%

CN1C(=O)[C@@]2(c3ccccc31)N1CSCC1[C@H](c1ncc[nH]1)[C@@]2(C#N)C(=O)c1c[nH]c2ccccc12 (some centres undefined)
growth inhibition (GI) [5]: Active
Activity [7]: Active
Activity [6]: Active
inhibition at 50 µg/mL [1]: 75.1%
inhibition at 25 µg/mL [2]: 64.8%
Activity [3]: Dose-dependent effect
inhibition at 100 µg/mL [4]: 87.8%

N#C[C@@]1(C(=O)c2c[nH]c3ccccc23)[C@@H](c2ncc[nH]2)C2CSCN2[C@]12C(=O)Nc1ccc(F)cc12 (some centres undefined)
inhibition at 50 µg/mL [1]: 33.5%
inhibition at 25 µg/mL [2]: 15.5%
Activity [3]: Dose-dependent effect
inhibition at 100 µg/mL [4]: 66.2%

CN1C[C@H](c2ncc[nH]2)[C@@](C#N)(C(=O)c2c[nH]c3ccccc23)[C@@]12C(=O)Nc1ccc([N+](=O)[O-])cc12
inhibition at 50 µg/mL [1]: 33.4%
inhibition at 25 µg/mL [2]: 8.8%
Activity [3]: Dose-dependent effect
inhibition at 100 µg/mL [4]: 56.6%

Cc1ccc2c(c1)[C@]1(C(=O)N2)N2CSCC2[C@H](c2ncc[nH]2)[C@@]1(C#N)C(=O)c1c[nH]c2ccccc12 (some centres undefined)
growth inhibition (GI) [5]: Active
Activity [6]: Active
inhibition at 50 µg/mL [1]: 75.8%
inhibition at 25 µg/mL [2]: 66.3%
Activity [3]: Dose-dependent effect
inhibition at 100 µg/mL [4]: 84.3%

COc1ccc2[nH]cc(C(=O)[C@]3(C#N)[C@@H](c4ncc[nH]4)C4CSCN4[C@]34C(=O)Nc3ccccc34)c2c1 (some centres undefined)
growth inhibition (GI) [5]: Active
Activity [6]: Active
inhibition at 50 µg/mL [1]: 72.1%
inhibition at 25 µg/mL [2]: 54.4%
Activity [3]: Dose-dependent effect
inhibition at 100 µg/mL [4]: 83.3%

N#C[C@@]1(C(=O)c2c[nH]c3ccccc23)[C@@H](c2ncc[nH]2)C2CSCN2[C@]12C(=O)Nc1ccc(Br)cc12 (some centres undefined)
inhibition at 50 µg/mL [1]: 9%
inhibition at 25 µg/mL [2]: 5.1%
Activity [3]: Dose-dependent effect
inhibition at 100 µg/mL [4]: 15.6%

N#C[C@@]1(C(=O)c2c[nH]c3ccccc23)[C@@H](c2ncc[nH]2)C2CSCN2[C@]12C(=O)Nc1ccc(I)cc12 (some centres undefined)
inhibition at 50 µg/mL [1]: 56.3%
inhibition at 25 µg/mL [2]: 24.5%
Activity [3]: Dose-dependent effect
inhibition at 100 µg/mL [4]: 69%

COc1ccc2[nH]cc(C(=O)[C@]3(C#N)[C@@H](c4ncc[nH]4)CN(C)[C@]34C(=O)Nc3ccc([N+](=O)[O-])cc34)c2c1
inhibition at 50 µg/mL [1]: 4.3%
inhibition at 25 µg/mL [2]: 3%
Activity [3]: Dose-dependent effect
inhibition at 100 µg/mL [4]: 6.8%

CN1C[C@H](c2ncc[nH]2)[C@@](C#N)(C(=O)c2c[nH]c3ccccc23)[C@@]12C(=O)Nc1ccccc12
inhibition at 50 µg/mL [1]: 6.3%
inhibition at 25 µg/mL [2]: 3.1%
Activity [3]: Dose-dependent effect
inhibition at 100 µg/mL [4]: 23.2%

COc1ccc2[nH]cc(C(=O)[C@]3(C#N)[C@@H](c4ncc[nH]4)C4CSCN4[C@]34C(=O)Nc3ccc(Cl)cc34)c2c1 (some centres undefined)
growth inhibition (GI) [5]: Active
Activity [6]: Active
inhibition at 50 µg/mL [1]: 72.1%
inhibition at 25 µg/mL [2]: 55.2%
Activity [3]: Dose-dependent effect
inhibition at 100 µg/mL [4]: 81.8%

CN1C[C@H](c2ncc[nH]2)[C@@](C#N)(C(=O)c2c[nH]c3ccccc23)[C@@]12C(=O)Nc1ccc(F)cc12
inhibition at 50 µg/mL [1]: 9%
inhibition at 25 µg/mL [2]: 4.5%
Activity [3]: Dose-dependent effect
inhibition at 100 µg/mL [4]: 22.2%

COc1ccc2[nH]cc(C(=O)[C@]3(C#N)[C@@H](c4ncc[nH]4)C4CSCN4[C@]34C(=O)N(C)c3ccccc34)c2c1 (some centres undefined)
inhibition at 50 µg/mL [1]: 68.5%
inhibition at 25 µg/mL [2]: 52.9%
Activity [3]: Dose-dependent effect
inhibition at 100 µg/mL [4]: 80.1%

N#C[C@@]1(C(=O)c2c[nH]c3ccccc23)[C@@H](c2ncc[nH]2)C2CSCN2[C@]12C(=O)Nc1ccc([N+](=O)[O-])cc12 (some centres undefined)
inhibition at 50 µg/mL [1]: 63.4%
inhibition at 25 µg/mL [2]: 28%
Activity [3]: Dose-dependent effect
inhibition at 100 µg/mL [4]: 76.8%

COc1ccc2[nH]cc(C(=O)[C@]3(C#N)[C@@H](c4ncc[nH]4)C4CSCN4[C@]34C(=O)Nc3ccc([N+](=O)[O-])cc34)c2c1 (some centres undefined)
inhibition at 50 µg/mL [1]: 5.1%
inhibition at 25 µg/mL [2]: 3.3%
Activity [3]: Dose-dependent effect
inhibition at 100 µg/mL [4]: 9%

COc1ccc2[nH]cc(C(=O)[C@]3(C#N)[C@@H](c4ncc[nH]4)CN(C)[C@]34C(=O)Nc3ccc(Cl)cc34)c2c1
inhibition at 50 µg/mL [1]: 15.2%
inhibition at 25 µg/mL [2]: 4.7%
Activity [3]: Dose-dependent effect
inhibition at 100 µg/mL [4]: 23%

CN1C[C@H](c2ncc[nH]2)[C@@](C#N)(C(=O)c2c[nH]c3ccccc23)[C@@]12C(=O)Nc1ccc(Br)cc12
inhibition at 50 µg/mL [1]: 9.8%
inhibition at 25 µg/mL [2]: 4.4%
Activity [3]: Dose-dependent effect
inhibition at 100 µg/mL [4]: 34.2%
